Assay results of several laboratories.
Compare with care: the assays were run in different laboratories.
Maoa: Amine oxidase [flavin-containing] A (Maoa, Mus musculus, UniProt Q64133)
DDB1: DNA damage-binding protein 1 (DDB1, Homo sapiens, UniProt Q16531)
EPHX2: Bifunctional epoxide hydrolase 2 (EPHX2, Homo sapiens, UniProt P34913)

Compound | target | test | setting | quantity | result
CC[C@H](C)[C@@H]1NC(=O)[C@H](CC(=O)O)NC(=O)[C@H]([C@@H](C)O)NC(=O)[C@@H]2CSSC[C@@H]3NC(=O)[C@H](CC(C)C)NC(=O)[C@H](CC(N)=O)NC(=O)[C@H](CC(C)C)NC(=O)[C@H](CCCNC(=N)N)NC(=O)[C@H](Cc4ccc(O)cc4)NC(=O)[C@H](CCCCN)NC(=O)[C@H](CCSC)NC(=O)[C@H](CO)NC(=O)[C@H]([C@@H](C)O)NC(=O)[C@H](CCCNC(=N)N)NC(=O)[C@H](CSSC[C@H](NC(=O)[C@H]([C@@H](C)O)NC(=O)[C@H](CCCCN)NC(=O)[C@H](CCCNC(=N)N)NC3=O)C(=O)NCC(=O)N[C@@H](CO)C(=O)N[C@H](C(=O)O)CSSC[C@H](NC(=O)[C@@H](NC(=O)[C@@H](N)CCCNC(=N)N)[C@@H](C)O)C(=O)N[C@@H](CCCCN)C(=O)N[C@@H](CC(=O)O)C(=O)N[C@@H](CC(C)C)C(=O)N[C@@H]([C@@H](C)CC)C(=O)N3CCC[C@H]3C(=O)N[C@@H](C(C)C)C(=O)N[C@@H](CO)C(=O)N[C@@H](CCC(=O)O)C(=O)N2)NC(=O)[C@H](CCCNC(=N)N)NC1=O | Potassium voltage-gated channel subfamily A member 2 (KCNA2, Homo sapiens, UniProt P16389) | ion current, inhibitor, two-electrode voltage clamp | oocytes | Ki | 2.5 nM
C#CCN(C)CCCOc1ccc(Cl)cc1Cl | Maoa | enzyme activity, inhibitor, fluorescence |  | IC50 | 45 nM
CC[C@H](C)[C@H](NC(=O)[C@H](CO)NC(=O)[C@H](CCC(N)=O)NC(=O)CNC(=O)[C@H](CC(C)C)NC(=O)[C@H](CO)NC(=O)[C@H](CO)NC(=O)[C@H](CCCCN)NC(=O)[C@H](Cc1ccc(O)cc1)NC(=O)[C@@H](NC(=O)[C@H](Cc1ccc(O)cc1)NC(=O)[C@H](Cc1c[nH]cn1)NC(=O)[C@H](CC(C)C)NC(=O)[C@@H](NC(=O)[C@H](CO)NC(=O)[C@@H](NC(=O)[C@H](CCC(N)=O)NC(=O)CN)[C@@H](C)O)[C@@H](C)CC)[C@@H](C)CC)C(=O)N[C@@H](Cc1c[nH]cn1)C(=O)N[C@@H](C)C(=O)N[C@@H](CCC(N)=O)C(=O)N[C@@H](CC(C)C)C(=O)N[C@@H](CCCNC(=N)N)C(=O)N[C@@H](CCC(N)=O)C(=O)N[C@@H](CS)C(=O)N[C@@H](CC(C)C)C(=O)NCC(=O)NCC(=O)NCC(=O)NCC(=O)O | DDB1 | cell-free assay, FP | pH 7.5 | IC50 | 867 nM
C[S+]([O-])CCCN=C=S (stereo not shown) | EPHX2 | enzyme activity, inhibitor, fluorescence |  | IC50 | 20200 nM
CC[C@H](C)[C@H](NC(=O)[C@H](CCCCN)NC(=O)[C@@H](NC(=O)[C@H](CCCNC(=N)N)NC(=O)[C@H](CCC(=O)O)NC(=O)[C@H](CC(C)C)NC(=O)[C@H](CCC(N)=O)NC(=O)[C@H](CCCCN)NC(=O)[C@H](CC(C)C)NC(=O)[C@@H](NC(=O)[C@H](Cc1c[nH]cn1)NC(=O)[C@H](CCC(=O)O)NC(=O)[C@@H](N)CCCNC(=N)N)C(C)C)C(C)C)C(=O)N[C@@H](CO)C(=O)NCC(=O)N[C@@H](CCC(N)=O)C(=O)N[C@@H](CC(C)C)C(=O)N[C@@H](CO)C(=O)N1CCC[C@H]1C(=O)N[C@@H](CCCNC(=N)N)C(=O)N[C@@H](CC(C)C)C(=O)N[C@@H](Cc1ccccc1)C(=O)N[C@@H](CCCNC(=N)N)C(=O)N[C@@H](CCCCN)C(=O)N[C@@H](CC(C)C)C(=O)N1CCC[C@H]1C(=O)N1CCC[C@H]1C(=O)N[C@@H](CCCNC(=N)N)C(=O)N[C@H](C(=O)N[C@@H](CS)C(=O)N[C@H](C(=O)N[C@@H](CO)C(=O)O)C(C)C)C(C)C | DDB1 | cell-free assay, FP | pH 7.5 | IC50 | 58 nM
COC(=O)c1cc(N(C)C(=O)c2ccn3ncc(-c4ccc(C(=O)O)cc4)c3c2)ccc1Cl | Proto-oncogene tyrosine-protein kinase receptor Ret (RET, Homo sapiens, UniProt P07949) | enzyme activity, inhibitor |  | IC50 | > 30000 nM
Cc1ccc(F)c(CNS(=O)(=O)c2cccc3cccnc23)c1 | Maoa | enzyme activity, inhibitor, fluorescence |  | IC50 | 2740 nM
O=C(C=Cc1ccccc1)Nc1cc(-c2ccnc(N3CCC(O)CC3)c2)ccn1 | Estrogen receptor beta (ESR2, Homo sapiens, UniProt Q92731) | binding, SPR |  | Kd | 1630 nM
S=C=NCCc1ccccc1 | EPHX2 | enzyme activity, inhibitor, fluorescence |  | IC50 | 7500 nM
CNC(=O)c1ccc(-c2cnn3ccc(C(=O)N(C)c4ccc(Cl)c(C(=O)O)c4)cc23)cc1 | Tyrosine-protein kinase JAK2 (JAK2, Homo sapiens, UniProt O60674) | enzyme activity, inhibitor |  | IC50 | > 30000 nM
